Results on 13 molecules are retold here after PubChem BioAssay.

The source made the active and inactive calls.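 Rule for the calls, unless noted: active = a full or partial loss of lipid-probe fluorescence in the fish gall bladder, intestine or both, judged by eye; inactive = no fluorescence loss, or compound toxic to the fish.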

Test [1] can be described thus: inhibitors of TNFa-induced NFkB p65 translocation, primary screen, imaging, HUVEC, MLSMR starter and 10KST1 sets (AID 438;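 active = inhibition above 20% together with a positive visual image hit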;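 note: compound added about 3h40 before a 20 min TNFalpha stimulation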;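 for inhibition: signal is the nuclear over cytoplasmic p65 intensity ratio per well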). As to conditions: HUVEC TNFa-induced p65 nuclear translocation; cell count: measured here: nuclei count (cytotoxicity indicator), at 2.08 µM; inhibition: at 2 µM, stronger effect = higher value, 0% TNFa-plus-vehicle, 100% no-TNFa wells.
The nature of test [2]: endothelial E-selectin expression blockers – imaging, HUVEC, immunofluorescence, MLSMR starter and 10KST1 sets, primary screen (AID 487;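 active = visually confirmed hit in the image check and inhibition above 20%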;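 for inhibition: signal is fraction of cell area covered by stained E-selectin grains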;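 for nuclei count: 100% = median nuclei count of all wells on the same plate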). As to conditions: HUVEC TNFalpha-induced E-selectin immunofluorescence imaging, at 2 µM; inhibition: stronger effect = higher value; nuclei count: measured here: cell number, toxicity.
Test [3] is described as follows: Primary imaging screen for DUSP6 inhibitors that restore phospho-Erk in transfected HeLa cells, chemical complementation (AID 609;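 active = compounds giving at least 50% inhibition in the cell-based MKP-3 phosphatase rescue imaging test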;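 for inhibition: phospho-Erk level distribution per well compared with pooled transfected vehicle control wells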). As to conditions: HeLa MKP-3 transfected, phospho-Erk imaging KS statistic, at 10 µM, cells stimulated with TPA for 15 min.
The target of test [4] is Dual specificity protein phosphatase 6 (Homo sapiens) (UniProt Q16828). The description is as above. The following applies: HeLa MKP-3 transfected, phospho-Erk imaging KS statistic; at 10 µM; stronger effect = higher value; cells stimulated with TPA for 15 min.
Chain of Dual specificity protein phosphatase 6 (Homo sapiens) (Q16828 whole entry, looked up): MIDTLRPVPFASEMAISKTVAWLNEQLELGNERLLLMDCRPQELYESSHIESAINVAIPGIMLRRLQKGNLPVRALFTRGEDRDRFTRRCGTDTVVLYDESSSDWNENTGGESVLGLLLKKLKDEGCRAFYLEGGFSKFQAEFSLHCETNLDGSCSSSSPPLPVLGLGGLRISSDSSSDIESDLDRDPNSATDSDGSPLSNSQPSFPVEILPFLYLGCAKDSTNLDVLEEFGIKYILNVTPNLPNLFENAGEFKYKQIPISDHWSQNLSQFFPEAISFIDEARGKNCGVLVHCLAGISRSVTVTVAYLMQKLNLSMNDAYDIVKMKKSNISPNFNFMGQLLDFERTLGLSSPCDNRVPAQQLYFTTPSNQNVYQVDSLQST
The target in test [5] is Voltage-gated potassium channel subunit beta-2 (Rattus norvegicus) (UniProt P62483). Briefly: inhibitors of rat Kvbeta2 reductase activity – biochemical, NADPH fluorescence, primary screen (AID 622;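 active = fluorescence slope higher than the sample average by over 3 SD, cut at about -0.22 in these data, passing the limit was not always enough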;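 note: slope of raw intensity against log time taken from 70 to 1610 s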). The following applies: recombinant KvBeta, 4-cyanobenzaldehyde reduction, at 10 µM, stronger effect = higher value.
Chain of Voltage-gated potassium channel subunit beta-2 (Rattus norvegicus) (P62483 whole entry, looked up): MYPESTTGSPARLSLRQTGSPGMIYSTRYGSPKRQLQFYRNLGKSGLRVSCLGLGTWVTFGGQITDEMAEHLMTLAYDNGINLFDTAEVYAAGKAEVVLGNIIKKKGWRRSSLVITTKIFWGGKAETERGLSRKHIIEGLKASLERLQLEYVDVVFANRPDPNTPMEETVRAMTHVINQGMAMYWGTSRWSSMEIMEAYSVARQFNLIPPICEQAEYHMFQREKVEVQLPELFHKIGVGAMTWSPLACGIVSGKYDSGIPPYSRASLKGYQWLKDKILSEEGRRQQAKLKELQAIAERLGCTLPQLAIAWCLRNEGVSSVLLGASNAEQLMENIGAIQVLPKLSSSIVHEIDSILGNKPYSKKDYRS
Test [6] has the same target. Briefly: enhancers of rat Kvbeta2 NADPH turnover – biochemical, NADPH fluorescence, primary screen (AID 623;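 active = NADPH fluorescence slope more negative than the mean of all samples by about 3 SD, 99.7% confidence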;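 note: fluorescence intensity change per second fitted from 20 to 320 s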). The following applies: Recombinant KvBeta, NADPH fluorescence decrease slope, 10 min; at 10 µM; stronger effect = lower value.
For test [7], the target named is Muscarinic acetylcholine receptor M4 (Homo sapiens) (UniProt P08173). In words: M4-linked GIRK flux change, two-sided – cell-based, HEK293 M4/GIRK, thallium flux, BTC-AM, M4 allosteric agonist project, primary screen (AID 625;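 active = fluorescence slope after compound addition differing from the mean of all tested samples at 99.7% confidence, mostly higher but some lower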;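 note: thallium influx through GIRK channels coupled to M4 in HEK293 cells with BTC-AM dye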). As to conditions: at 10 µM, actives lie on both sides. The procedure, abridged: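 Material: M4/GIRK1/GIRK2 stable HEK293 cell line. Medium: pH 7.3 thallium assay buffer. Dosing: single compound concentration, 10 µM final. Schedule: 1 h dye loading, 2 min kinetic read. Measured by: kinetic fluorescence with BTC-AM dye. Read-out: post-addition slope, 15–24 s, of baseline-normalized fluorescence. Benchmarks: carbachol and DMSO controls.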
Chain of Muscarinic acetylcholine receptor M4 (Homo sapiens) (P08173 whole entry, looked up): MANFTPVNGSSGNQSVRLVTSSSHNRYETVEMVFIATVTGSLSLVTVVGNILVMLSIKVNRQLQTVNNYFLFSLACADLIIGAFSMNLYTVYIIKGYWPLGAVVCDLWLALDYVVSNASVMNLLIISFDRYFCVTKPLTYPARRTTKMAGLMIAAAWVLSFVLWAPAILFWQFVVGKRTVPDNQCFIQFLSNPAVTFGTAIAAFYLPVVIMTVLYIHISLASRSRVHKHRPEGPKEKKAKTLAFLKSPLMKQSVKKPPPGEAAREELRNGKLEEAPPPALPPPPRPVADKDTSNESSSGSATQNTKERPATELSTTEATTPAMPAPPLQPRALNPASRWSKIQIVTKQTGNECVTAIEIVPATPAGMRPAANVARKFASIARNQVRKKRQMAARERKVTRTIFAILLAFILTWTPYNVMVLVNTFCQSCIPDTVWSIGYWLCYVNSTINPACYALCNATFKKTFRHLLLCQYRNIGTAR

Test [8] in a line: inhibitors of larval lipid processing in zebrafish, primary screen, whole organism, PED6 fluorescence, gall bladder and intestine (AID 686).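 Note: larvae 5 to 7 days old with five fish per well; signal comes from phospholipase A2 cleavage of quenched PED6 carried via bile; overnight exposure to compound and PED6 before scoring.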 As to conditions: Zebrafish larvae PED6 lipid processing, fluorescence scoring; screened at 20 µM (by protocol). The essentials: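 System: live zebrafish larvae aged 5-7 days, whole organism; measure: graded gall bladder and intestinal fluorescence inhibition per well; incubation: overnight exposure; reagent: ingested quenched lipid PED6 at 100 nM; signal: By-eye fluorescence microscopy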

Test [9] in a line: loss of swimming-algae plug formation – whole organism, Chlamydomonas reinhardtii, WT vs cilia-less mutant, absorbance, 96-well, primary screen (AID 463189;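 active = inhibition at or above 50% relative to wild type and mutant plate controls; inactive = inhibition below 50%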;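 note: 0% = wild type cc124 cells in DMSO and 100% = ciliumless bld1 mutant cells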). The following applies: Chlamydomonas reinhardtii gravitaxis, OD600 absorbance, 2 days; at 10 µM; stronger effect = higher value.
Where [10] appears, read: measured here: cell density z-score.
Where [11] appears, read: measured here: nuclear c-Myc green intensity z-score.
The mark [12] stands for this setting: measured here: nuclear pErk red intensity z-score, stronger effect = higher value.

Regarding `N#CCCN(C(=O)c1ccco1)c1ccccc1`, the cell count in [1] was determined as 600. Besides, the inhibition (commonly the relative decrease from the control value, in per cent) in test [1] is 3.1% (inactive); in test [2] it was -91% (inactive); in test [4], 1.42% (inactive); in test [9], -5.86% (inactive). The nuclei count in test [2] turned out to be 128%. In addition, the z-score in test [3] (setting [10]) is 0.6; in test [3] (setting [11]) it was -1.06; in test [3] (setting [12]), -0.443. The fluorescence slope is -0.462 (inactive) in [5] and 0.00534 (inactive) in test [7]. Moreover, in test [6], the NADPH fluorescence slope was -0.000111 (inactive). The outcome in [8] was inactive.

On to `Cn1c(Cl)nc2c1c(=O)n(Cc1cccc(Br)c1)c(=O)n2C`, for which, in test [1], the cell count amounted to 691. In addition, the inhibition in test [1] was -8.5% (inactive); in test [2] it was -97.4% (inactive); in test [4], 3.97% (inactive); in test [9], -10.8% (inactive). The molecule further showed a nuclei count in [2] of 169%. For the same molecule, the z-score in test [3] (setting [10]) is -1.75; in test [3] (setting [11]) it was 0.296; in [3] (setting [12]) it was 0.815. Moreover, the fluorescence slope in [5] was -0.507 (inactive); in test [7], 0.00593 (inactive). Also, the NADPH fluorescence slope in [6] was -1.8e-05 (inactive). In test [8], the molecule was classed as inactive.

`C=CCc1cccc(/C=N/n2cnnc2)c1O`: in test [1], the cell count turned out to be 534. The inhibition in test [1] is -6.9% (inactive); in [2], -121% (inactive); in test [4], 13.4% (inactive); in [9], -8.96% (inactive). In addition, in test [2], the nuclei count amounted to 136%. Moreover, the z-score in test [3] (setting [10]) is -0.238; in [3] (setting [11]), 0.5; in test [3] (setting [12]), -0.321. Moreover, the fluorescence slope in test [5] is -0.446 (inactive); in [7], 0.00478 (inactive). Further, the NADPH fluorescence slope in test [6] was -0.00012 (inactive). Also, the outcome in test [8] was inactive.

Consider `C/C(NC(=O)c1ccccc1F)=C1\C(=O)C[C@@H]2[C@H]1C2(C)C`, for which the cell count in test [1] worked out at 697. Moreover, the inhibition is -13.5% (inactive) in [1], -170% (inactive) in test [2], -2.47% (inactive) in [4] and 24.1% (inactive) in test [9]. In test [2], this molecule registered a nuclei count of 187%. The results for the z-score in test [3] (setting [10]), in test [3] (setting [11]) and in [3] (setting [12]) were -0.142, 0.763 and -0.13, respectively. Besides, the fluorescence slope in test [5] is -0.483 (inactive); in test [7], 0.00606 (inactive). Besides, the NADPH fluorescence slope in test [6] is -0.000131 (inactive). Also, the result in test [8] was inactive.

As to `CC1(C)Cc2[nH]c(=S)c(C#N)cc2CO1`, in test [1], the cell count is 531. Besides, the inhibition was -11.7% (inactive) in [1], -90.9% (inactive) in test [2], -5.81% (inactive) in test [4] and -14% (inactive) in test [9]. The same molecule registered a nuclei count in [2] of 118%. In addition, the z-score in test [3] (setting [10]) is 0.165; in test [3] (setting [11]) it was 0.751; in [3] (setting [12]) it was -0.483. The fluorescence slope was -0.459 (inactive) in test [5] and 0.0062 (inactive) in [7]. In [6], the NADPH fluorescence slope is -0.000113 (inactive). Besides, in test [8], the result was inactive.

In the case of `O=C1c2ccccc2-c2onc3ccc(NCc4ccco4)c1c23`, the cell count in test [1] was 705. Besides, the inhibition in test [1] is -2.6% (inactive); in test [2], -23.9% (inactive); in test [4], 10.9% (inactive); in test [9] it was -2.14% (inactive). The nuclei count in [2] stood at 118%. The results for the z-score in test [3] (setting [10]), in test [3] (setting [11]) and in test [3] (setting [12]) were 0.599, -0.783 and 0.692, respectively. Also, the fluorescence slope is -0.14 (inactive) in test [5] and 0.000102 (inactive) in test [7]. In addition, in [6], the NADPH fluorescence slope is 1.2e-05 (inactive). In addition, in [8], the outcome is “active; no signal in gallbladder and intestine”.

With `CSc1nc(N)nc(SCC(=O)C23CC4CC(CC(C4)C2)C3)c1C#N`, the cell count in test [1] was 491. Further, the inhibition is 2.8% (inactive) in [1], -70.2% (inactive) in test [2], 15.9% (inactive) in [4] and 35.9% (inactive) in test [9]. The nuclei count in [2] came to 94.4%. Moreover, the figures for the z-score in [3] (setting [10]), in test [3] (setting [11]) and in [3] (setting [12]) were -0.797, 0.314 and -0.79, respectively. For the same molecule, the fluorescence slope in test [5] is -0.334 (inactive); in test [7], 0.00876 (inactive). In addition, the NADPH fluorescence slope in test [6] was -1.7e-05 (inactive). In addition, the molecule was called inactive in test [8].

Consider `C=CC[N+](C)(C)CCCNC(=O)/C=N/O`, for which the cell count in test [1] amounted to 665. The inhibition in test [1] is -3.3% (inactive); in test [2], -22.3% (inactive); in test [4] it was -9.53% (inactive); in test [9] it was -5.25% (inactive). The molecule also displayed a nuclei count in [2] of 164%. Further, the values for the z-score in [3] (setting [10]), in test [3] (setting [11]) and in [3] (setting [12]) were 0.15, -0.161 and -1.51, respectively. Also, the fluorescence slope in test [5] was -0.482 (inactive); in test [7], 0.00537 (inactive). Moreover, the NADPH fluorescence slope in test [6] is -4.6e-05 (inactive). Also, in test [8], the result was inactive.

With `CCOC(=O)C(C)c1nc2ccccc2[nH]c1=O` (centres undefined), in test [1], the cell count amounted to 579. The inhibition in test [1] was -6.6% (inactive); in test [2], -30.5% (inactive); in [4], 1.9e-07% (inactive); in test [9] it was 12.9% (inactive). For the same molecule, the nuclei count in [2] came out at 164%. The z-score in test [3] (setting [10]) is -0.098; in [3] (setting [11]), 0.564; in test [3] (setting [12]) it was 0.462. Also, the fluorescence slope in [5] is -0.397 (inactive); in test [7], 0.00575 (inactive). The NADPH fluorescence slope in [6] was -6.3e-05 (inactive). The molecule was classed as inactive in test [8].

`CCOc1ccc(/C(O)=C2/C(=O)C(=O)N(c3cc(C)on3)C2c2ccc(C(=O)OC)cc2)cc1` (centres undefined): the cell count in test [1] was 391. For the same molecule, the inhibition was -0.4% (inactive) in [1], -27.6% (inactive) in test [2], 9.37% (inactive) in [4] and 11.4% (inactive) in test [9]. In test [2], this molecule gave a nuclei count of 105%. Besides, the z-score is -0.142 in test [3] (setting [10]), 1.45 in [3] (setting [11]) and -0.188 in test [3] (setting [12]). Besides, the fluorescence slope in test [5] is -0.419 (inactive); in test [7], 0.00438 (inactive). For the same molecule, the NADPH fluorescence slope in [6] is -1.9e-05 (inactive). Moreover, the molecule was classed as inactive in test [8].

With `COc1ccc(OC)c(C2C(C#N)=C(N)Oc3cc(C)n(Cc4ccccn4)c(=O)c32)c1` (centres undefined), in [1], the cell count was found to be 736. For the same molecule, the inhibition in [1] is 3.4% (inactive); in [2], -76% (inactive); in test [4], 13.2% (inactive); in test [9], 11.4% (inactive). The same molecule returned a nuclei count in test [2] of 167%. In addition, the values for the z-score in test [3] (setting [10]), in [3] (setting [11]) and in [3] (setting [12]) were 0.84, 0.709 and -0.214, respectively. Moreover, the fluorescence slope in test [5] is -0.443 (inactive); in test [7] it was 0.0059 (inactive). Also, in [6], the NADPH fluorescence slope is -7.4e-05 (inactive). Besides, the molecule was classed as inactive in [8].

As for `COn1c(SC2CCCCC2)nc2ccccc2c1=O`, the cell count in test [1] stood at 587. Moreover, the inhibition in test [1] is -3.1% (inactive); in [2], -35.7% (inactive); in test [4] it was -7.28% (inactive); in test [9], 0.873% (inactive). In test [2], this molecule gave a nuclei count of 160%. In addition, the z-score was 0.823 in [3] (setting [10]), 0.448 in test [3] (setting [11]) and -1.08 in [3] (setting [12]). Also, the fluorescence slope in test [5] is -0.48 (inactive); in [7], 0.00976 (inactive). Besides, the NADPH fluorescence slope in [6] was -7.1e-05 (inactive). Also, the molecule was classed as inactive in [8].

Turning to `CC(C)COC(=O)CCNc1n[nH]c(=O)[nH]c1=O`, the cell count in test [1] is 622. Also, the inhibition is -4.8% (inactive) in test [1], -26.4% (inactive) in test [2], -11.5% (inactive) in test [4] and -4.85% (inactive) in test [9]. This molecule also displayed a nuclei count in test [2] of 174%. In addition, the z-score was 0.623 in [3] (setting [10]), -0.835 in test [3] (setting [11]) and -0.389 in test [3] (setting [12]). The fluorescence slope in test [5] was -0.505 (inactive); in [7], 0.00627 (inactive). Moreover, the NADPH fluorescence slope in test [6] is -4.2e-05 (inactive). Besides, in test [8], the result was inactive.
